# Measurements gathered from unrelated publications.
# Cell line: MCF7
# Read-out: cell growth or viability
SMILES,method,time,IC50
Cc1ccc(-c2cc(-c3ccc(N(C)C)cc3)c3c(=O)n(C)c(=O)n(C)c3n2)cc1,MTT,48 h,15.8 µM
Cc1nc(NC(=O)N2CCC[C@H]2C(N)=O)sc1-c1ccnc(C(C)(C)C(F)(F)F)c1,MTT,,1.89 µM
COc1cc2c3c(n(CCCn4ccnc4)c(=O)c2cc1OC)-c1nc2c(cc1C3=O)OCO2,,72 h,0.372 µM
O=C(C=Cc1ccccc1)Nc1cc(-c2ccnc(N3CCC(O)CC3)c2)ccn1,MTT,72 h,2.51 µM
Cc1ccccc1NC(=O)C=Cc1ccc(O)c(O)c1,MTT,,44.5 µM
O=c1nc(-c2ccc(Nc3nnc(-c4ccc(Cl)cc4)c4ccccc34)cc2)cc(-c2ccccc2)[nH]1,MTT,72 h,0.16 µM
COc1ccc(-c2cc(-c3ccc(OC)cc3)c3c(=O)[nH]c(=O)[nH]c3n2)cc1,MTT,48 h,8.38 µM
COc1cc2ncnc(Nc3ccc4c(c3)/C(=C/c3ccccc3)C(=O)N4C)c2cc1OC,MTT,,7.84 µM
COc1ccc(-c2cc(-c3cccc(Br)c3)c3c(=O)n(C)c(=O)n(C)c3n2)cc1,MTT,48 h,13.5 µM
O=C(CCn1c(=O)ccc2ccccc21)N1CCOCC1,MTT,48 h,9.77 µM
COc1ccc(-c2cc(-c3cc(OC)ccc3OC)c3c(=O)n(C)c(=O)n(C)c3n2)cc1,MTT,48 h,19.8 µM
CC1CCC(C(C)C)C(OC(=O)C=Cc2ccc(O)c(O)c2)C1 (centres unmarked),MTT,,28.6 µM
Cc1nc(Nc2ccc3c(c2)CC(=O)N3)c2ccccc2n1,MTT,,31.3 µM
COc1cc2c3c(n(CCCNC(C)C)c(=O)c2cc1OC)-c1nc2c(cc1C3=O)OCO2,,72 h,0.318 µM
Cc1nc(N(Cc2ccccc2)c2ccc3c(c2)/C(=C/c2ccccc2)C(=O)N3Cc2ccccc2)c2ccccc2n1 (mixture of isomers),MTT,,0.89 µM
COc1ccc(-c2cc(-c3c(OC)cccc3OC)c3c(=O)n(C)c(=O)n(C)c3n2)cc1,MTT,48 h,11.3 µM
Cc1nc(Nc2ccc3c(c2)/C(=C/c2ccccc2Cl)C(=O)N3)c2ccccc2n1,MTT,,6.45 µM
O=C(C=Cc1ccc(O)c(O)c1)OCc1ccccc1,MTT,,85.2 µM
Cc1ccc(-c2cc(-c3ccc(Cl)c(F)c3)c3c(=O)n(C)c(=O)n(C)c3n2)cc1,MTT,48 h,37 µM
COc1cc2ncnc(N(C)c3ccc4c(c3)/C(=C/c3cccc(Cl)c3)C(=O)N4C)c2cc1OC,MTT,,6.53 µM
